{
  "source": "ChEMBL document CHEMBL1127060",
  "about": "(1993)",
  "key": {"[1]": {"experiment": "Agonism at turkey erythrocyte P2Y receptor.", "type": "functional, Meleagris gallopavo", "how_it_was_run": "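Turkey erythrocytes labeled 18–24 h at 37 °C with 2-[3H]myo-inositol in inositol-free DMEM; ghosts made by hypotonic lysis (5 mM Na phosphate pH 7.4, 5 mM MgCl2, 1 mM EGTA). PLC assay: ~175 μg protein ghosts, 1 μM GTPγS, Hepes pH 7.0 medium with 424 μM CaCl2, 2 mM EGTA; 5 min, 30 °C; total [3H]inositol phosphates by anion exchange; K0.5 averaged from 3–8 curves.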"}, "[2]": {"species": "Cavia porcellus", "experiment": "Tested for contraction of guinea pig isolated urinary bladder detrusor muscle at 37 degree C; Less potent than or equal to ATP", "type": "functional", "details": "Muscle tissue"}, "[3]": {"species": "Cavia porcellus", "experiment": "Tested for contraction of guinea pig vas deferens at 37 degree C; Less potent than or equal to ATP", "type": "functional"}, "[4]": {"species": "Cavia porcellus", "experiment": "Tested for relaxation of carbachol-contracted guinea pig taenia coli at 37 degree C; Potency equal to ATP", "type": "functional"}, "[5]": {"species": "Oryctolagus cuniculus", "experiment": "Tested for relaxation of carbachol-contracted rabbit mesenteric artery at 37 degree C; Less potent than or equal 2MeSATP", "type": "functional"}, "[6]": {"species": "Oryctolagus cuniculus", "experiment": "Tested for contraction of rabbit saphenous artery produced by 1 uM alpha,beta-MeATP at 37 degree C; Not active", "type": "functional"}, "[7]": {"species": "Oryctolagus cuniculus", "experiment": "Tested for relaxation of carbachol-contracted rabbit aorta at 37 degree C; More potent than or equal to 2MeSATP", "type": "functional"}},
  "note": "Calls of active or inactive are those of the source. The rule behind the calls is not given here.",
  "data": [
    {"compound": "Nc1nc(SCCc2ccc([N+](=O)[O-])cc2)nc2c1ncn2C1O[C@H](COP(=O)(O)O)[C@@H](O)[C@H]1O", "note": "(some centres not stated)", "values": [
      {"measurement": "K 0.5", "setting": "[1]", "value": 3000, "unit": "nM"},
      {"measurement": "Relative activity", "setting": "[2]", "value": "Partially active"},
      {"measurement": "Relative activity", "setting": "[3]", "value": "Partially active"},
      {"measurement": "Relative activity", "setting": "[4]", "value": 6.5},
      {"measurement": "Relative activity", "setting": "[5]", "value": 5.4},
      {"measurement": "Relative activity", "setting": "[6]", "value": "inactive"},
      {"measurement": "Relative activity", "setting": "[7]", "value": 6.1}
    ]}
  ]
}
